Only some compounds are listed: those with a hit (about 3.4% of all), similar ones and a draw of the others.
TAAR1 ag: agonists of human TAAR1; CHO RD-HGA16 TAAR1, Fluo-8 calcium fluorescence; vehicle wells 0%, saturating PEA agonist 100%; activation, % at 3 µM; hit rate 0.99% among 360,000; AID 624467;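 active = activation above the mean activation of all test compounds in the run plus 3 SD, cut at about 38% in these data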
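Test system: RD-HGA16 (CHO) cells co-expressing Gα16 and hTAAR1; dosing: one-point dosing at 3 µM (nominal); timing: 17-24 h seeding, 75 min 37 °C dye, 30 min RT; signal: kinetic Fluo-8 calcium fluorescence; read-out basis: % activation relative to PEA EC100 response; controls: DMSO and PEA EC100; replicates: n 1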
TAAR1 antag: human TAAR1 antagonism. Q96RJ0. CHO RD-HGA16 TAAR1, Fluo-8 calcium fluorescence, antagonist. inhibition, % at 3 µM. hit rate 1.5% among 360,000. AID 624466;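 active = inhibition above a per-plate cutoff, the mean inhibition of test compounds on that plate plus 3 SD, cut at about 49% in these data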
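Test system: hTAAR1-expressing CHO RD-HGA16 cells, Gα16-coupled; Probe or stimulus: EC80 β-phenethylamine stimulus; Compound dosing: single nominal final test compound concentration of 3 µM; Timing: 140 s kinetic read after compound, 140 s after agonist; Signal: Fluo-8 calcium-sensitive fluorescence; Measure: % inhibition of agonist calcium response; Controls: DMSO and EC80 PEA controls.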
CHRM1 agonist: human M1 muscarinic receptor agonism; CHO-K1 hM1, Fluo-8 calcium fluorescence, agonist mode; 0% DMSO, 100% acetylcholine EC100; activation, % at 3 µM; hit rate 0.33% among 360,000; P11229;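 active = activation above the run's mean compound activation plus 3 SD, cut at about 16% in these data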;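 also: peak over basal fluorescence ratio within a 140 s kinetic read after compound addition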
Target sequence (P11229 whole entry, looked up): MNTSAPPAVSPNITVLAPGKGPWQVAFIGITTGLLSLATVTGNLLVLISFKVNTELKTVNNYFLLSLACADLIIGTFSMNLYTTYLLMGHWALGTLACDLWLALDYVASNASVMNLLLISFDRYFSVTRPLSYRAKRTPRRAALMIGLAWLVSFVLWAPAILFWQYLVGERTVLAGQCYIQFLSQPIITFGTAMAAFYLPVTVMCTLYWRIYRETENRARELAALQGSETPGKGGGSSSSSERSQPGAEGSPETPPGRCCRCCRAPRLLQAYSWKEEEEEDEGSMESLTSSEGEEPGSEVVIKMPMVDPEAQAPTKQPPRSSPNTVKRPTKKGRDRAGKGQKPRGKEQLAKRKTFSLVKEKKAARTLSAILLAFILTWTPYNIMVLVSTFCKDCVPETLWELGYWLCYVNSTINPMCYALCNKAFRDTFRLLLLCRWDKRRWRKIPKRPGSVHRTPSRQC
CHRM1 PAM: potentiates human M1 receptor response to acetylcholine; AID 588819; CHO-K1 hM1, Fluo-8 calcium fluorescence, ACh EC20; 0% = ACh EC20, 100% = maximal ACh; activation, % at 3 µM; P11229; hit rate 0.088% among 360,000; in the data active = activation above about 19%, passing the limit was not always enough
CHRM1 antagonist: antagonists of human M1 muscarinic receptor | P11229 | CHO-K1 hM1, Fluo-8 calcium fluorescence, ACh EC80 antagonist | inhibition, % at 3 µM | hit rate 1.3% among 360,000 | AID 588852;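 active = percent inhibition above its own plate's cutoff, namely the mean of that plate's compound wells plus 3 SD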;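 also: peak over basal fluorescence ratio during 140 s after agonist addition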
nonsel antag count: nonselective antagonist in TAAR1 antagonist counter-screen. shares compounds with TAAR1 antag. counterscreen cell line, calcium fluorescence, antagonist mode. inhibition, % at 3 µM. hit rate 77% among 2,400. AID 651780; in the data active = inhibition above about 22%;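 also: CHO-Ga16 host cells stimulated with ATP at an EC80 level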
TAAR1 ant conf: confirmation of human TAAR1 antagonists | shares compounds with TAAR1 antag | TAAR1-expressing cells, fluorescence antagonist read-out | inhibition, % at 3 µM | hit rate 40% among 2,400 | AID 651785; in the data active = inhibition above about 49%;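 also: CHO-Ga16 host cells challenged with agonist PEA near its EC80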
Ga16 ag counter: nonselective Ga16 agonist in TAAR1 antagonist counter-screen; Ga16-expressing cells, calcium fluorescence, agonist counterscreen; shares compounds with TAAR1 antag; hit rate 18% among 2,400; AID 651953; activation, % at 3 µM; in the data active = activation above about 12%
TAAR1 ag counter: TAAR1 agonism, antagonist counter-screen; activation, % at 3 µM; AID 651955; shares compounds with TAAR1 antag; hit rate 2% among 2,400; hTAAR1 cell line, fluorescence activation, agonist mode; in the data active = activation above about 37%;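 also: CHO cells stably expressing TAAR1 with calcium dye readout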
A number is an active result; 0 = inactive; - = no result given.

SMILES	TAAR1 ag	TAAR1 antag	CHRM1 agonist	CHRM1 PAM	CHRM1 antagonist	nonsel antag count	TAAR1 ant conf	Ga16 ag counter	TAAR1 ag counter
CSc1ccc(CCNC(=O)CN2C(=O)c3cccnc3Oc3ccc(C)cc32)cc1	0	74	0	0	0	25	53	0	0
C(=C\c1ccccc1)/C=N/n1cnnc1	0	0	0	0	0	-	-	-	-
COc1ccc(CCNCC(O)COc2cccc(C(C)=O)c2)cc1OC (stereo unspecified)	0	0	0	0	0	-	-	-	-
COc1cccc(C(=O)Nc2ccc3c(c2)CCCN3C(=O)c2cccs2)c1OC	0	50.1	0	0	0	24.0	0	0	0
O=C(CNC(=O)c1ccc(Br)o1)Nc1cccc(-c2cnc3ccccc3n2)c1	0	64	0	0	0	33	52	12	0
COc1cc(/C=C(/C#N)C(=O)c2c(C)[nH]c3ccccc23)ccc1OCC#N	0	55.3	0	0	0	23.8	50.1	19.2	39.7
COc1ccc(-c2ccc3c(n2)CCCN3S(=O)(=O)c2ccccc2C)cc1	0	0	-	-	-	-	-	-	-
CCOC(=O)N1CCN(Cc2nc3ccc([N+](=O)[O-])cc3c(=O)n2-c2ccccc2F)CC1	0	71.3	0	0	0	0	0	0	0
COc1ccccc1NC(=O)N(C)C[C@H]1OCc2cn(nn2)CCCC(=O)N([C@H](C)CO)C[C@@H]1C	0	0	-	-	-	-	-	-	-
CC1(C)Cc2cccc(OC(=O)NC3CCCCC3)c2O1	0	0	-	-	-	-	-	-	-
CC(C)C(=O)N1CCN(c2ccccc2NC(=S)NC(=O)/C=C/c2ccco2)CC1	0	50.8	0	0	0	0	0	0	0
CC(C)C(=O)NC(=S)Nc1ccccc1N1CCN(C(=O)c2ccccc2)CC1	0	77.9	0	0	0	38.4	59.6	13.9	0
O=C(CCS(=O)(=O)c1ccc(Cl)cc1)NCCN1C(=O)S/C(=C\c2ccccc2F)C1=O	0	70.7	0	0	0	38.4	0	0	0
COc1ccc2sc(-c3ccc(S(C)(=O)=O)cc3)c(C(=O)NCCCN3CCCC3=O)c2c1	0	49	0	0	0	31	0	0	0
COc1ccc(CN(C)C(=O)C(Cc2ccccc2)NC(=O)c2ccccc2)c(OC)c1 (stereo unspecified)	0	67	0	0	0	30	50	0	0
O=C(c1ccc(C(F)(F)F)cc1)C1CCCN(Cc2cccn2-c2ncccn2)C1 (stereo unspecified)	0	0	0	0	0	-	-	-	-
COc1cc(N2C[C@@]3(O)CC[C@@H](O)[C@@H](OC)[C@@H]3[C@@](C)(O)[C@@H]2CC=C(C)C)cc(OC)c1OC	0	0	-	-	-	-	-	-	-
COc1cc(NC(=O)c2ccc(-c3cccc([N+](=O)[O-])c3)o2)ccc1NC(=O)C(C)C	0	63.0	0	0	0	30.9	0	0	0
O=C(Nc1ccccc1N1CCN(C(=O)c2ccccc2)CC1)c1ccc(Cl)cc1	0	54.9	0	0	0	24.1	0	0	0
CCOc1cc(/C=C/C(=O)NCCc2ccc(S(N)(=O)=O)cc2)ccc1OCC(C)C	0	76.4	0	0	0	24.8	0	0	0
COC(=O)C1=C(C)N(Cc2ccccc2C(F)(F)F)C(=NCc2ccccc2)NC1c1cccc(C(F)(F)F)c1 (stereo unspecified)	0	0	-	-	-	-	-	-	-
O=C(CSc1nnc(-c2ccc(Br)cc2)o1)Nc1cccc2ccccc12	0	58.5	0	0	0	30.1	0	0	0
COc1cc2c(-c3ccccc3)c(C)oc2cc1/C=N/NC(N)=S	0	103.5	0	0	0	0	0	0	0
COc1ccc(-c2nc(SCC(=O)Nc3nccs3)c(-c3ccc(Cl)cc3)[nH]2)cc1	0	68	0	0	0	45	59	0	0
O=C(NCc1ccccc1)c1cc(-c2ccco2)on1	0	0	0	0	0	-	-	-	-
SMILES	TAAR1 ag	TAAR1 antag	CHRM1 agonist	CHRM1 PAM	CHRM1 antagonist	nonsel antag count	TAAR1 ant conf	Ga16 ag counter	TAAR1 ag counter
COC(=O)c1cccc(N2C(=O)C[C@](Sc3ccc(C)cc3)(C(=O)OC)[C@H]2c2ccccc2)c1	0	82.2	-	-	-	32.4	55.3	0	0
COCc1cc(N2CCNC[C@H]2C)ccc1N1CCN(Cc2ccccc2)[C@H](C)C1	0	0	-	-	-	-	-	-	-
O=S(=O)(c1ccc(NC(=S)NN=C(Cc2ccccc2)Cc2ccccc2)cc1)N1CCOCC1	0	0	0	0	0	-	-	-	-
COc1ccc(NC(=O)c2cccc(N3C(=O)C4C5C=CC(C6CC56)C4C3=O)c2)c(OC)c1 (stereo unspecified)	0	0	0	0	0	-	-	-	-
CCc1nc2ccccc2c(C(=O)OCCN2C(=O)c3ccccc3C2=O)c1C	0	66.4	0	0	0	26.1	0	0	0
COc1ccc(CCNC(=O)c2ccc3c(c2)N(Cc2ccccc2)CCS3)cc1OC	0	80.1	0	0	39.4	39.5	61.6	0	0
CCOc1ccc(C2C(C(=O)/C=C/c3ccco3)=C(O)C(=O)N2CCN2CCOCC2)cc1OC (stereo unspecified)	0	0	0	0	0	-	-	-	-
COc1ccc(NC(=O)CC2C(=O)N(C)C(=S)N2CCc2ccccc2F)cc1 (stereo unspecified)	0	57.2	0	0	0	36.6	55.8	12.0	0
O=C(N[C@@H](Cc1cccnc1)C(=O)N1CCC[C@H]1C(=O)NC1CCCC1)c1ccc(Cl)c(Cl)c1	0	0	-	-	-	-	-	-	-
Cc1ccc(/C=C2\SC(=S)N(CCC(=O)N3CCOCC3)C2=O)cc1	0	0	0	0	0	-	-	-	-
CC1(C)N=C(SCC(=O)Nc2ccc(Cl)cc2)C(c2ccccc2)=N1	0	0	0	0	0	-	-	-	-
Cc1ccc(C)c(N2CCN(C(=O)C34CC5CC(C3)CC(n3nnc(C)n3)(C5)C4)CC2)c1	0	59	0	0	0	35	0	0	0
Cc1cccc(C)c1NC(=O)C1(C)CN(S(C)(=O)=O)CC(=O)N1CCc1ccc(O)cc1 (stereo unspecified)	0	0	-	-	-	-	-	-	-
CC[C@@]1(C(=O)OC)N[C@H](CN(C)C(=O)c2ccc(C(C)(C)C)cc2)[C@@H]2C(=O)N(Cc3ccccc3)C(=O)[C@@H]21	0	66	0	0	0	28	51	0	0
CCOC(=O)N1CCN(C(=O)CNC(=O)c2ccc(Br)o2)CC1	0	0	0	0	0	-	-	-	-
O=C(Nc1cccc(NC(=O)c2ccc(-c3ccc(Br)cc3)o2)c1)c1ccco1	0	69	0	0	0	33	50	0	0
CCCNC(=O)c1nnsc1S(=O)c1ccc(Cl)cc1 (stereo unspecified)	0	0	0	0	0	-	-	-	-
